Data taken from ChEMBL document CHEMBL1146521, “Sesquiterpene lactones from Anthemis altissima and their anti-Helicobacter pylori activity” (2003).
In brackets after ≈: the same amount, converted by molar mass. Activity calls are given as the source filed them. No cut-off for these calls is given here.

Columns and labels:
Escherichia coli = assay: Antimicrobial activity against Escherichia coli ATCC 35218 after 36 hrs under aerobic condition by microdilution method; format: functional; settings: ATCC 35218, 36 h
Procedure, shortened: (§1)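 Bacteria grown overnight at 37 °C in tryptone soya broth (~10^9 cells/mL), then diluted in sterile saline to about 1.0 × 10^5 per well. Broth serial microdilution with compounds predissolved in DMSO, at final […]; DMSO ≤1%. Incubated 36 h at 37 °C. MIC = lowest concentration with no visible growth under binocular microscope. Inocula checked on TSA. Controls: DMSO, streptomycin.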

Pseudomonas aeruginosa = assay: Antimicrobial activity against Pseudomonas aeruginosa ATCC 27853 after 36 hrs under aerobic condition by microdilution method; format: functional, organism-based; procedure, shortened: as §1
Micrococcus flavus = assay: Antimicrobial activity against Micrococcus flavus ATCC 10240 after 36 hrs under aerobic condition by microdilution method; format: functional; settings: ATCC 10240, 36 h; procedure, shortened: as §1
Helicobacter pylori [1] = assay: Antimicrobial activity against Helicobacter pylori isolates after 3 days under microaerobic condition by microdilution method
Staphylococcus aureus = assay: Antimicrobial activity against Staphylococcus aureus ATCC 6538 after 36 hrs under aerobic condition by microdilution method; format: functional; settings: ATCC 6538, 36 h; procedure, shortened: as §1
Bacillus cereus = assay: Antimicrobial activity against Bacillus cereus isolate after 36 hrs under aerobic condition by microdilution method; format: functional; procedure, shortened: as §1
Proteus mirabilis = assay: Antimicrobial activity against Proteus mirabilis isolates after 36 hrs under aerobic condition by microdilution method; format: functional; procedure, shortened: as §1
Helicobacter pylori [2] = assay: Antimicrobial activity against Helicobacter pylori isolates after 36 hrs under […] condition by microdilution method; format: functional

Compound | MIC (Escherichia coli) | Activity (Pseudomonas aeruginosa) | MIC (Micrococcus flavus) | MIC (Helicobacter pylori [1]) | MIC (Staphylococcus aureus) | MIC (Bacillus cereus) | Activity (Proteus mirabilis) | Activity (Helicobacter pylori [2]) | Activity (Helicobacter pylori [1]) | MIC (Proteus mirabilis)
C=C1C(=O)O[C@H]2C[C@@]3(C)[C@H](O)CCC(=C)[C@@H]3[C@@H](O)[C@H]12 | 50 µg/mL (≈ 189 µM) | inactive | 50 µg/mL (≈ 189 µM) | 50 µg/mL (≈ 189 µM) | 50 µg/mL (≈ 189 µM) | 50 µg/mL (≈ 189 µM) | inactive |  |  | 
C=C1C(=O)O[C@H]2C[C@@]3(C)[C@H](O)CC=C(C)[C@@H]3[C@@H](O)[C@H]12 |  | inactive |  | 12.5 µg/mL (≈ 47.3 µM) | 50 µg/mL (≈ 189 µM) | 25 µg/mL (≈ 94.6 µM) | inactive |  |  | 
COc1cc(-c2oc3cc(O)cc(O)c3c(=O)c2O)ccc1O |  | inactive |  |  |  |  | inactive | inactive |  | 
COc1ccc(-c2oc3cc(O)c(OC)c(O)c3c(=O)c2OC)cc1O |  | inactive |  |  |  |  | inactive |  |  | 
O=c1cc(-c2ccc(O)cc2)oc2cc(O)cc(O)c12 |  | inactive |  |  |  |  | inactive |  | inactive | 
COc1c(-c2ccc(O)c(O)c2)oc2cc(O)cc(O)c2c1=O [3-O-METHYLQUERCETIN] | 50 µg/mL (≈ 158 µM) | inactive |  | 12.5 µg/mL (≈ 39.5 µM) |  |  | inactive |  |  | 
O=C1c2c(O)cc(O)cc2O[C@H](c2ccc(O)c(O)c2)[C@H]1O [(+)-TAXIFOLIN] |  | inactive |  | 25 µg/mL (≈ 82.2 µM) |  |  | inactive |  |  | 
C=C1C(=O)O[C@H]2C[C@@]3(C)[C@H](C(C)=CC[C@@H]3O)[C@@H](O)[C@H]12 [ALTISSIN] |  | inactive |  | 50 µg/mL (≈ 189 µM) | 50 µg/mL (≈ 189 µM) | 12.5 µg/mL (≈ 47.3 µM) | inactive |  |  | 
O=C(/C=C/c1ccc(O)c(O)c1)O[C@@H]1C[C@](O)(C(=O)O)C[C@@H](O)[C@H]1O [CHLOROGENIC ACID] |  | inactive |  | 6.25 µg/mL (≈ 17.6 µM) |  |  | inactive |  |  | 
O=C1C[C@@H](c2ccc(O)c(O)c2)Oc2cc(O)cc(O)c21 [ERIODICTYOL] |  | inactive |  | 50 µg/mL (≈ 173 µM) |  |  | inactive |  |  | 
O=c1c(O[C@@H]2O[C@H](CO)[C@@H](O)[C@H](O)[C@H]2O)c(-c2ccc(O)c(O)c2)oc2cc(O)cc(O)c12 [ISOQUERCETIN] |  | inactive |  | 25 µg/mL (≈ 53.8 µM) |  |  | inactive |  |  | 
COc1ccc(-c2oc3cc(O)cc(O)c3c(=O)c2O)cc1 [KAEMPFERIDE] |  | inactive | 50 µg/mL (≈ 167 µM) | 6.25 µg/mL (≈ 20.8 µM) |  | 25 µg/mL (≈ 83.3 µM) | inactive |  |  | 
O=c1c(O)c(-c2ccc(O)c(O)c2)oc2cc(O)cc(O)c12 [QUERCETIN] |  | inactive |  | 50 µg/mL (≈ 165 µM) |  | 50 µg/mL (≈ 165 µM) | inactive |  |  | 
COc1cc(O)c2c(=O)c(O)c(-c3ccc(O)c(O)c3)oc2c1 [RHAMNETIN] |  | inactive |  | 50 µg/mL (≈ 158 µM) |  |  | inactive |  |  | 
CN[C@@H]1[C@H](O[C@H]2[C@H](O[C@H]3[C@H](O)[C@@H](O)[C@H](N=C(N)N)[C@@H](O)[C@@H]3N=C(N)N)O[C@@H](C)[C@]2(O)C=O)O[C@@H](CO)[C@H](O)[C@H]1O [STREPTOMYCIN] | 200 µg/mL (≈ 344 µM) |  | 100 µg/mL (≈ 172 µM) |  | 100 µg/mL (≈ 172 µM) | 100 µg/mL (≈ 172 µM) |  |  |  | 400 µg/mL (≈ 688 µM)
C=C1C(=O)O[C@H]2/C=C(\C)[C@@H](O)CC/C(C)=C/[C@@H](O)[C@H]12 [TATRIDIN A] |  | inactive |  | 12.5 µg/mL (≈ 47.3 µM) | 50 µg/mL (≈ 189 µM) | 50 µg/mL (≈ 189 µM) | inactive |  |  | 
C=C1C(=O)O[C@H]2CC(=C)[C@@H](O)CC/C(C)=C/[C@@H](O)[C@H]12 [TATRIDIN B] | 50 µg/mL (≈ 189 µM) | inactive | 50 µg/mL (≈ 189 µM) | 50 µg/mL (≈ 189 µM) | 50 µg/mL (≈ 189 µM) | 50 µg/mL (≈ 189 µM) | inactive |  |  | 
